From ChEMBL document CHEMBL1123979, “Structure-activity analysis of a class of orally active hydroxamic acid inhibitors of leukotriene biosynthesis” (J Med Chem, 1988) come the findings set out here.

The target of assay [1] is T1, Polyunsaturated fatty acid 5-lipoxygenase (Rattus norvegicus, UniProt P12527).
T1 sequence (P12527 whole entry): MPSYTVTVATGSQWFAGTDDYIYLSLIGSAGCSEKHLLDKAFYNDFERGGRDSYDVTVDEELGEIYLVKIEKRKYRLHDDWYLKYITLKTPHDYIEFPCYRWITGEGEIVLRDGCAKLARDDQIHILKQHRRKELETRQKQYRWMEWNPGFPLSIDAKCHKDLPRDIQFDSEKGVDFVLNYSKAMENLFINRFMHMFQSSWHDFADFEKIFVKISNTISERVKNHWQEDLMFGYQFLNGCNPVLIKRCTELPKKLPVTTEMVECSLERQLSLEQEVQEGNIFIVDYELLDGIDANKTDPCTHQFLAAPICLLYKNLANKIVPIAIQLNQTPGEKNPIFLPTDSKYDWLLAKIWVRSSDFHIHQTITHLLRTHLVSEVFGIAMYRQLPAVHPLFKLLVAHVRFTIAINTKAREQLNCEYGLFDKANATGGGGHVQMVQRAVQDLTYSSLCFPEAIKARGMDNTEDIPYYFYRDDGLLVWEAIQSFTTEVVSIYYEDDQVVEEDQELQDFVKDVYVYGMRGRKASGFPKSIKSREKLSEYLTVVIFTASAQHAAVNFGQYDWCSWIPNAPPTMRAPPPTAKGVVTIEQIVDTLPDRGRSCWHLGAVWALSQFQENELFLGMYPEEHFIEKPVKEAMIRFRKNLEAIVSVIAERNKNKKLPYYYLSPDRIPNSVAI
Briefly: In vitro inhibition of 5-lipoxygenase from RBL-1 cells. In kind it is cell-based. The method in brief:
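Enzyme source is the 20000g supernatant of RBL-1 cells, assayed for 5-lipoxygenase inhibition. IC50 is reported in µM with a range in parentheses.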

A short description of assay [2]: In vivo inhibition of biosynthesis of leukotriene in rat peritoneal anaphylaxis model at 200 uM/Kg. In kind it is functional. The procedure, abridged:
(§1)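 Rats receive a single oral dose of 200 µmol/kg, and in vivo activity is measured 1 h after dosing in the peritoneal anaphylaxis model. The result is given as % inhibition of leukotriene biosynthesis or flagged as not significant.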

In the next assay the test system is Rattus norvegicus. Briefly: Plasma concentration 1 hr after oral administration of a dose of 200 uM/kg. The class given is functional, organism-based. The method in brief:
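Rats are dosed orally at 200 µmol/kg, and plasma drug concentration is measured 1 h later. Values are the average ± range of two determinations, and the stated detection limit is 2.0 µM.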

The nature of assay [3]: In vivo inhibition of biosynthesis of leukotriene in rat peritoneal anaphylaxis model; non significant at 200 umol/kg. The class given is functional. The procedure, abridged:
as §1

A short description of assay [4]: In vivo inhibition of biosynthesis of leukotriene in rat peritoneal anaphylaxis model at 200 mg/Kg. The class given is functional.
Assay [5] is described as follows: In vivo Inhibition of biosynthesis of leukotriene in rat peritoneal anaphylaxis model. In kind it is functional. The procedure, abridged:
(§2)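 Test compounds are given orally to rats in the peritoneal anaphylaxis model, and leukotriene biosynthesis is measured in vivo. ED50 is expressed in µmol/kg, with the range in parentheses and the mg/kg equivalent.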

Assay [6] can be described thus: In vivo inhibition of biosynthesis of leukotriene in rat peritoneal anaphylaxis model. In kind it is functional. The procedure, abridged:
as §2

A short description of assay [7]: In vivo inhibition of biosynthesis of leukotriene in rat peritoneal anaphylaxis model at 200 umol/kg. In kind it is functional. The procedure, abridged:
as §1

Assay [8] is described as follows: In vivo inhibition of biosynthesis of leukotriene in rat peritoneal anaphylaxis model at 200 uMKg. In kind it is functional. The method in brief:
as §1

The mark [9] stands for this setting: Rattus norvegicus, read-out: ED50.

Take `CC(=O)N(O)C(C)c1ccc(OCc2c(C)cc(C)cc2C)cc1` (stereo not given): inhibition in assay [1] was half-maximal at 620 nM (IC50). For the same compound, the Inhibition in assay [2] is less than 40%.

On to `CC(c1ccc(OCc2ccccc2)cc1)N(O)C=O` (stereo not given), for which the midpoint of inhibition in assay [1], the IC50, lay at 940 nM. In the assay on Rattus norvegicus, this compound gave a Concentration of 2.3 µM. Besides, the inhibition in vivo at 200 µmol/kg in assay [3] is less than 40%.

For the compound `CC(=O)N(O)C(C)c1ccc(/C=C/c2ccccc2)cc1` (stereo not given), the midpoint of inhibition in assay [1], the IC50, lay at 290 nM.

In turn, `CCCCOc1ccc(C(C(C)C)N(O)C(C)=O)cc1` (stereo not given) came in with an IC50 in assay [1] of 880 nM. In the assay on Rattus norvegicus, this compound registered a Concentration of less than 2 µM.

Compound `CC(=O)N(O)C(C)c1ccccc1OCc1ccccc1` (stereo not given) gave an inhibition in vivo at 200 mg/kg in [4] of less than 40%. In assay [1], the IC50 worked out at 760 nM.

With `CC(=O)N(O)C(C)c1ccc(OC2c3ccccc3-c3ccccc32)cc1` (stereo not given), in assay [1], half-maximal inhibition (IC50) was put at 4900 nM. This compound also yielded an Inhibition in [2] of less than 40%.

In the case of `CC(=O)N(O)C(C)c1ccc(C(C)Oc2ccccc2)cc1` (stereo not given), in [1], the IC50 is 460 nM. For the same compound, the Inhibition in [2] was 47%.

Regarding `CCCCOc1ccc(CN(O)C(C)=O)cc1`, 1100 nM corresponded to half-maximal inhibition in assay [1] (IC50).

As for `CC(=O)N(O)C(C)c1ccc(OCc2ccccc2)cc1` (stereo in doubt; 5) [listing 1 of 2 here], the Concentration in the assay with Rattus norvegicus was determined as 70 µM.

`CC(=O)N(O)Cc1ccc(OCc2ccccc2)cc1` registered an IC50 in assay [1] of 460 nM. The same compound had a Concentration in the assay with Rattus norvegicus of 2.1 µM.

In the case of `CC(=O)N(O)C(C)c1ccc(OCc2ccccc2)cc1` (stereo in doubt; 5) [listing 2 of 2 here], the results for the ED50 in [5] and in assay [6] were 8 mg/kg and 28 µM/kg, respectively.

Take `CC(=O)N(O)C(c1ccc(OCc2ccccc2)cc1)C(C)C` (stereo not given): the IC50 in assay [1] was 780 nM. Also, the inhibition in vivo at 200 µmol/kg in assay [7] is less than 40%.

Consider `CCCCOc1cccc(C(C)N(O)C(C)=O)c1` (stereo not given), for which, in [1], 390 nM corresponded to half-maximal inhibition (IC50).

On to `CC(=O)N(O)C(C)c1ccc(SCc2ccccc2)cc1` (stereo not given), for which the IC50 in assay [1] was determined as 190 nM.

Consider `CCCCOc1ccc(C(C)(C)N(O)C(C)=O)cc1`, for which, in assay [1], 650 nM corresponded to half-maximal inhibition (IC50). This compound also displayed an inhibition in vivo at 200 µmol/kg in assay [7] of less than 40%.

As to `CCCCOc1ccc(C(C)N(O)C(C)=O)cc1` (stereo not given), the ED50 in assay [5] (setting [9]) was 17 mg/kg; in assay [6] (setting [9]), 68 µmol/kg. The midpoint of inhibition in [1], the IC50, lay at 790 nM. In addition, the Concentration with Rattus norvegicus is 65.7 µM.

With `CC(C)C(=O)N(O)C(C)c1ccc(OCc2ccccc2)cc1` (stereo not given), in assay [1], half-maximal inhibition (IC50) was put at 470 nM. The inhibition in vivo at 200 µmol/kg in assay [7] is less than 40%.

`CC(=O)N(O)C(C)c1ccc(OCc2ccccc2)cc1` (stereo in doubt; 7): in assay [1], the concentration for half-maximal inhibition (IC50) amounted to 370 nM.

Consider `CCCCOc1ccc(C(C)N(O)C=O)cc1` (stereo not given), for which half-maximal inhibition in [1] (IC50) was put at 1900 nM. The compound further showed an inhibition in vivo at 200 µmol/kg in assay [7] of less than 40%.

Turning to `CCCCOc1ccc(CCCN(O)C(C)=O)cc1`, the IC50 in assay [1] came out at 320 nM.

Regarding `CCCCOc1ccc(CC(C)N(O)C(C)=O)cc1` (stereo not given), the Inhibition in [8] was 74%. For the same compound, the IC50 in assay [1] was found to be 540 nM.

Take `CCCCOc1ccc(CCN(O)C(C)=O)cc1`: the half-maximal inhibitory concentration (IC50) in assay [1] amounted to 380 nM. Moreover, the inhibition in vivo at 200 µmol/kg in assay [7] was less than 40%.

With `CC(=O)N(O)C(C)c1ccc(OCc2ccncc2)cc1` (stereo not given), the ED50 in [5] (setting [9]) was determined as 9 mg/kg; in assay [6] (setting [9]), 32 µmol/kg. Further, the IC50 in assay [1] came to 2600 nM. In addition, in the assay with Rattus norvegicus, the Concentration is 152 µM.

`CC(c1ccc(OCc2ccccc2)cc1)N(O)C(=O)c1ccccc1` (stereo not given): the IC50 in assay [1] came out at 690 nM. The compound further gave an inhibition in vivo at 200 µmol/kg in [7] of less than 40%. The compound further returned a Concentration with Rattus norvegicus of less than 2 µM.

For the compound `CC(=O)N(O)C(C)c1cccc(OCc2ccccc2)c1` (stereo not given), the figures for the ED50 in [5] (setting [9]) and in assay [6] (setting [9]) were 19 mg/kg and 68 µmol/kg, respectively. The concentration for half-maximal inhibition (IC50) in [1] came out at 330 nM.

`CC(=O)N(O)C(C)c1ccc(Oc2ccccc2)cc1` (stereo not given): the results for the ED50 in assay [5] (setting [9]) and in assay [6] (setting [9]) were 12 mg/kg and 47 µmol/kg, respectively. This compound registered an IC50 in assay [1] of 370 nM. In the assay with Rattus norvegicus, this compound had a Concentration of 52 µM.

Regarding `CC(=O)N(O)C(C)c1ccc(OCCc2ccccc2)cc1` (stereo not given), the ED50 in [5] (setting [9]) is 15 mg/kg; in [6] (setting [9]), 49 µmol/kg. Also, half-maximal inhibition in assay [1] (IC50) required 410 nM.

In [1], `CCCCOc1ccc(C(C)N(O)C(=O)c2ccccc2)cc1` (stereo not given) returned an IC50 of 1300 nM. Moreover, the inhibition in vivo at 200 µmol/kg in assay [7] is less than 40%.

Turning to `CC(=O)N(O)C(C)c1ccc(OCc2ccc3ccccc3n2)cc1` (stereo not given), the ED50 was 17 mg/kg in [5] (setting [9]) and 51 µmol/kg in assay [6] (setting [9]). Also, inhibition in assay [1] was half-maximal at 400 nM (IC50).

For the compound `CCCCOc1ccc(C(CC)N(O)C(C)=O)cc1` (stereo not given), the ED50 was determined as 50 mg/kg in assay [5] (setting [9]) and 188 µmol/kg in assay [6] (setting [9]). Further, the IC50 in assay [1] was 740 nM.

Turning to `CCCCOc1ccc(OCCN(O)C(C)=O)cc1`, the ED50 in [5] (setting [9]) came to 22 mg/kg; in [6] (setting [9]), 84 µmol/kg. The compound further had an IC50 in [1] of 750 nM.

In assay [1], `CC(=O)N(O)C(C)c1ccc(OC(c2ccccc2)C(C)C)cc1` (stereo not given) returned an IC50 of 610 nM. This compound yielded an Inhibition in [2] of less than 40%. This compound had a Concentration with Rattus norvegicus of 10.7 µM.

As to `CC(=O)N(O)C(C)c1ccc(OC(C)c2ccccc2)cc1` (stereo not given), the values for the ED50 in assay [5] (setting [9]) and in assay [6] (setting [9]) were 28 mg/kg and 92 µmol/kg, respectively. Moreover, in [1], the IC50 is 500 nM. In the assay on Rattus norvegicus, the Concentration came out at 106 µM.

For the compound `CCCCOc1ccc(C(CCCC)N(O)C(C)=O)cc1` (stereo not given), the IC50 in [1] is 570 nM. In [7], the inhibition in vivo at 200 µmol/kg was less than 40%.

Regarding `CCCCOc1ccc(CCC(C)N(O)C(C)=O)cc1` (stereo not given), the ED50 was found to be 35 mg/kg in [5] (setting [9]) and 120 µmol/kg in [6] (setting [9]). The same compound returned an IC50 in assay [1] of 360 nM.

What is called IC50 is the concentration needed to halve the response being measured. Low values mean inhibition by little substance, high ones a need for much substance. Usually Inhibition stands for the relative decrease from the control value, in per cent. Read a high Inhibition as a strong effect. The inhibition in vivo is how much of the control response was suppressed. Higher therefore signals strong suppression.
